Data published in ChEMBL document CHEMBL4257503, “N-Acetyl-3-aminopyrazoles block the non-canonical NF-kB cascade by selectively inhibiting NIK” (Medchemcomm, 2018).

Assays:
[1] = molecular target: T1, Inhibitor of nuclear factor kappa-B kinase subunit alpha (Homo sapiens, UniProt O15111); experiment: Inhibition of recombinant full length human His-tagged IKKalpha expressed in baculovirus expression system using ERLLDDRHDSGLDSMKDEE peptide as substrate measured after 60 mins by ADP-Glo kinase assay
T1 sequence (O15111 whole entry): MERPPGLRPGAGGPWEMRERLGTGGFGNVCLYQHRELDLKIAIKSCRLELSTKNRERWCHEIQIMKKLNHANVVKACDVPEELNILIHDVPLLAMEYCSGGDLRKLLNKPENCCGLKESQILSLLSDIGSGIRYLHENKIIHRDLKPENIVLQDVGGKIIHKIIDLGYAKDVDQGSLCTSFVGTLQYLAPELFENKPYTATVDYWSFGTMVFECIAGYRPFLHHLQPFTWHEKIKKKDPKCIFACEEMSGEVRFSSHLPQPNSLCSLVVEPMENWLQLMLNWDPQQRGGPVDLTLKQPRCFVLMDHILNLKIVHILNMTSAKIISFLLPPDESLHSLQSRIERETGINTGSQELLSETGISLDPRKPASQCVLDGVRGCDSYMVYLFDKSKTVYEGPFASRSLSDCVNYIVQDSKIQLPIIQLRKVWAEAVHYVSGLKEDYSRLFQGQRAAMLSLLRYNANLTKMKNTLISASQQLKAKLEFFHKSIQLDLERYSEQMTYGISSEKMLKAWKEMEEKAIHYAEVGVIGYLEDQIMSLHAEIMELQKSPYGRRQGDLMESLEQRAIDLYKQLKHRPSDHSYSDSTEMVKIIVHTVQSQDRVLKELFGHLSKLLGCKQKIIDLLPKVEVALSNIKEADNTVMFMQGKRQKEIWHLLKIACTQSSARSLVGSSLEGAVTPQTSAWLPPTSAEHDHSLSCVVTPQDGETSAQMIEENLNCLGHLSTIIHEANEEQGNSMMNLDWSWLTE
Method in brief: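 Recombinant human IKKα, peptide substrate 100 µM, enzyme 8 ng/µL, ATP 1 µM in Tris-HCl pH 7.5 buffer with MgCl2, MnCl2, DTT, Na3VO4, BSA; 25°C, 60 min; ADP-Glo luminescence. Ten concentrations 0.005–100 µM; IC50 by nonlinear regression; means ± SD of three independent experiments.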

[2] = molecular target: T2, Inhibitor of nuclear factor kappa-B kinase subunit epsilon (Homo sapiens, UniProt Q14164); experiment: Inhibition of recombinant human full-length N-terminal GST-fused/His6-tagged IKKepsilon (M1 to V716 residues) expressed in Sf9 insect cells using ERLLDDRHDSGLDSMKDEE peptide as substrate measured after 60 mins by ADP-Glo kinase assay
T2 sequence (Q14164 whole entry): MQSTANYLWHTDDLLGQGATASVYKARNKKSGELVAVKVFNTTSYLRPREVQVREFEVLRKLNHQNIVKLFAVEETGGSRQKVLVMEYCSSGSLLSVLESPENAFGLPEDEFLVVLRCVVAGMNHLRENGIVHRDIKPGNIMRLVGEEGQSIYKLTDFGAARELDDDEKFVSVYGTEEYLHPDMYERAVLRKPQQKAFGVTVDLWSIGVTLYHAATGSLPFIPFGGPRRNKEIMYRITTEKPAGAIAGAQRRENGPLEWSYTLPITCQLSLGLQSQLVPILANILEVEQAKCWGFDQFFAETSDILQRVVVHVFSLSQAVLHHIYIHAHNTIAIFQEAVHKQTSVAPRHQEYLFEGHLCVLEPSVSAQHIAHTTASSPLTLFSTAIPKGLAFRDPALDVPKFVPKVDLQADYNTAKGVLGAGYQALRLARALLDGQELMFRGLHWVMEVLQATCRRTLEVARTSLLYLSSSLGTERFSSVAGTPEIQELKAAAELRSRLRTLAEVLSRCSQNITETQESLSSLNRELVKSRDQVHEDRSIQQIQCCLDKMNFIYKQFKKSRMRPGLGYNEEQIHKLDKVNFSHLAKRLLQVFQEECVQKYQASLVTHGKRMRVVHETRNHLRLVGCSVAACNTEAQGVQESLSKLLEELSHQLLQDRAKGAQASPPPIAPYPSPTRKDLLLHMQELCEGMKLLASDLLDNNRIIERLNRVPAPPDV

[3] = molecular target: T3, Inhibitor of nuclear factor kappa-B kinase subunit beta (Homo sapiens, UniProt O14920); experiment: Inhibition of recombinant human full-length N-terminal GST-fused/His6-tagged IKKbeta (M1 to S756 residues) expressed in Sf9 insect cells using ERLLDDRHDSGLDSMKDEE peptide as substrate measured after 60 mins by ADP-Glo kinase assay
T3 sequence (O14920 whole entry): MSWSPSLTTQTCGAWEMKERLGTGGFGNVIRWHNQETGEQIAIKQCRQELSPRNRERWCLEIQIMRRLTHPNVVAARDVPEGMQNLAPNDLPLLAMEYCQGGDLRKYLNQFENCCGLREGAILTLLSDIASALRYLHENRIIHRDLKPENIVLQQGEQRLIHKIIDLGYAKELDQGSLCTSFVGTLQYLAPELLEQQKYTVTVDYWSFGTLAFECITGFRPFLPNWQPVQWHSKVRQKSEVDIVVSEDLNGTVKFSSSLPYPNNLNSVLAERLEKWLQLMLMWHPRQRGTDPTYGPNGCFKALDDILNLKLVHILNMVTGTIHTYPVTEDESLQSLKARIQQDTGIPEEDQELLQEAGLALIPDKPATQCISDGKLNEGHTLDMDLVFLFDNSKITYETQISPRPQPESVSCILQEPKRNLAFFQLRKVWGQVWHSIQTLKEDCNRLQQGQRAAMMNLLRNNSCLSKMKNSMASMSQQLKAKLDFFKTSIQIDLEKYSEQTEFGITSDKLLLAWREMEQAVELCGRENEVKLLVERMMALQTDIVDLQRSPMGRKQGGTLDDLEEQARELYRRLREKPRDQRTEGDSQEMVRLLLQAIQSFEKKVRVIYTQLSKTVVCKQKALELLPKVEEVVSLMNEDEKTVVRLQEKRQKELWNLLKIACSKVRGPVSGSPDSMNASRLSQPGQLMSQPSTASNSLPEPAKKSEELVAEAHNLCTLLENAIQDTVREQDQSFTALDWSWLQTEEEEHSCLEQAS

[4] = molecular target: Mitogen-activated protein kinase kinase kinase 14 (Homo sapiens, UniProt Q99558); experiment: Inhibition of recombinant human full-length N-terminal GST-fused/His6-tagged NIK (M1 to P947 residues) expressed in Sf9 insect cells using AKDVDQGSLCTSFVGTLQY peptide as substrate measured after 60 mins by ADP-Glo kinase assay
Sequence of Mitogen-activated protein kinase kinase kinase 14 (Q99558 whole entry, the tested form may be a part): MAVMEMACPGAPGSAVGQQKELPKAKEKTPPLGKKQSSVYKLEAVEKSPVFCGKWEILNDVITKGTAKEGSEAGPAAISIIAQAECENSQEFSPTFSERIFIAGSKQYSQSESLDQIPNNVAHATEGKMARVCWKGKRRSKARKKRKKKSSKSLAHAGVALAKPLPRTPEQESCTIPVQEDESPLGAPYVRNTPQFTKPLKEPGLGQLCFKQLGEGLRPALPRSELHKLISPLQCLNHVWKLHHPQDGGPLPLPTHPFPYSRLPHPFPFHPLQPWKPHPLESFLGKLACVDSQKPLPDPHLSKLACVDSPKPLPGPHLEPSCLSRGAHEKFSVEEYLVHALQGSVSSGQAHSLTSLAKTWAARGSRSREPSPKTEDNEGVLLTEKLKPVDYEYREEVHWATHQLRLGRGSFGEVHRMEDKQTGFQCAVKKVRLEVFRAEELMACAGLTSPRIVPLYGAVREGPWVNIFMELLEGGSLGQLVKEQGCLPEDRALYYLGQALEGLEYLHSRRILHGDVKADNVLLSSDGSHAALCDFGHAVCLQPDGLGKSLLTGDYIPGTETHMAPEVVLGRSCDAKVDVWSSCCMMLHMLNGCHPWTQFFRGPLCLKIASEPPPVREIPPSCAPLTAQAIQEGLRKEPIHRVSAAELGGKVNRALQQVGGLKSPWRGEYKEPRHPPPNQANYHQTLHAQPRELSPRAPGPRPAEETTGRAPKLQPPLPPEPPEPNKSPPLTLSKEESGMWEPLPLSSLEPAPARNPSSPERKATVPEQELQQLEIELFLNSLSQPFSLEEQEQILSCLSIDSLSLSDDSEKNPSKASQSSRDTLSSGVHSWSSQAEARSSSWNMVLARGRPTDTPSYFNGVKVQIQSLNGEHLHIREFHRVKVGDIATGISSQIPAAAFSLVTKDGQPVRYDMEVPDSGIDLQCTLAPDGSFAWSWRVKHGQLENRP

| Compound | IC50 [1] | IC50 [2] | IC50 [3] | IC50 [4] |
| --- | --- | --- | --- | --- |
| Cc1c(-c2ccc(Cl)c(Cl)c2)c(N)nn1C | > 100 µM | > 100 µM | > 100 µM | > 100 µM |
| CC(=O)n1nc(N)c(-c2ccc(Cl)c(Cl)c2)c1C | > 100 µM | > 100 µM | > 100 µM | > 100 µM |
| Cc1n[nH]c(N)c1-c1ccccc1 | > 100 µM | > 100 µM | > 100 µM | > 100 µM |
| Cc1[nH]nc(N)c1-c1ccc2ccccc2c1 | > 100 µM | > 100 µM | 42.8 µM | > 100 µM |
| Cc1[nH]nc(N)c1-c1ccc(Br)cc1 | 89.7 µM | > 100 µM | 60.1 µM | > 100 µM |
| Cc1nn(C(=O)C2CC2)c(N)c1-c1ccc(Cl)cc1 | > 100 µM | > 100 µM | > 100 µM | > 100 µM |
| Cc1cccc(-c2c(N)n[nH]c2C)c1 | > 100 µM | > 100 µM | > 100 µM | > 100 µM |
| CCCC(=O)n1nc(C)c(-c2ccc(Cl)c(Cl)c2)c1N | > 100 µM | > 100 µM | > 100 µM | > 100 µM |
| CC(=O)n1nc(C)c(-c2ccc(Cl)cc2)c1N | > 100 µM | > 100 µM | > 100 µM | > 100 µM |
| Cc1nn(C(=O)C2CCCC2)c(N)c1-c1ccc(Cl)c(Cl)c1 | > 100 µM | > 100 µM | > 100 µM | 41 µM |
| Cc1nn(C)c(N)c1-c1ccc(Cl)c(Cl)c1 | > 100 µM | > 100 µM | > 100 µM | > 100 µM |
| Cc1ccc(-c2c(N)n[nH]c2C)cc1C | > 100 µM | > 100 µM | > 100 µM | > 100 µM |
| Cc1[nH]nc(N)c1-c1cccc(Br)c1 | > 100 µM | > 100 µM | 88 µM | > 100 µM |
| CCNC(=O)n1nc(C)c(-c2ccc(Cl)c(Cl)c2)c1N | > 100 µM | > 100 µM | > 100 µM | > 100 µM |
| Cc1ccc(-c2c(N)n[nH]c2C)cc1 | > 100 µM | > 100 µM | > 100 µM | > 100 µM |
| Cc1[nH]nc(NC(=O)c2ccccn2)c1-c1ccc(Cl)c(Cl)c1 | > 100 µM | > 100 µM | > 100 µM | > 100 µM |
| Cc1c(-c2ccc(Cl)c(Cl)c2)c(N)nn1C(=O)C1CCC1 | > 100 µM | > 100 µM | > 100 µM | > 100 µM |
| Cc1[nH]nc(N)c1-c1cccc(Cl)c1 | > 100 µM | 93.4 µM | > 100 µM | > 100 µM |

| Compound | IC50 [1] | IC50 [2] | IC50 [3] | IC50 [4] |
| --- | --- | --- | --- | --- |
| CC(=O)n1nc(N)c(Br)c1C | > 100 µM | > 100 µM | 47.7 µM | 12.5 µM |
| Cc1[nH]nc(N)c1-c1cccc(C(F)(F)F)c1 | > 100 µM | > 100 µM | 22.4 µM | > 100 µM |
| CC(=O)n1nc(C)c(-c2ccc(C)c(C)c2)c1N | > 100 µM | > 100 µM | > 100 µM | 39.6 µM |
| Cc1nn(C(=O)c2ccncc2)c(N)c1-c1ccc(Cl)c(Cl)c1 | > 100 µM | > 100 µM | > 100 µM | 58.2 µM |
| CC(=O)n1nc(C)c(-c2cccc(C(F)(F)F)c2)c1N | > 100 µM | > 100 µM | > 100 µM | > 100 µM |
| CC(=O)n1nc(C)c(Br)c1N | > 100 µM | 22.9 µM | 13.6 µM | > 100 µM |
| CCc1nn(C(C)=O)c(N)c1-c1ccc(Cl)c(Cl)c1 | > 100 µM | > 100 µM | > 100 µM | > 100 µM |
| Cc1[nH]nc(N)c1-c1ccc2c(c1)OCO2 | > 100 µM | > 100 µM | > 100 µM | > 100 µM |
| Cc1[nH]nc(N)c1-c1cccc(OC(F)(F)F)c1 | > 100 µM | > 100 µM | > 100 µM | > 100 µM |
| Cc1[nH]nc(N)c1-c1ccc(OCc2ccccc2)cc1 | > 100 µM | 15.4 µM | > 100 µM | > 100 µM |
| Cc1[nH]nc(N)c1-c1ccc(Cl)c(Cl)c1 | > 100 µM | > 100 µM | 50.9 µM | > 100 µM |
| Cc1c(-c2ccc(Cl)c(Cl)c2)c(N)nn1C(=O)c1cccnc1 | > 100 µM | > 100 µM | > 100 µM | > 100 µM |
| Cc1c(N)n[nH]c1-c1ccc(Cl)c(Cl)c1 | > 100 µM | > 100 µM | 75.7 µM | > 100 µM |
| Cc1[nH]nc(NC(=O)C(F)(F)F)c1-c1ccc(Cl)c(Cl)c1 | 34.9 µM | > 100 µM | > 100 µM | > 100 µM |
| CC(=O)n1nc(C)c(-c2cccc(Cl)c2)c1N | > 100 µM | > 100 µM | > 100 µM | > 100 µM |
| Cc1nn(C(=O)OC(C)(C)C)c(N)c1-c1ccc(Cl)c(Cl)c1 | > 100 µM | > 100 µM | > 100 µM | > 100 µM |
| Cc1[nH]nc(N)c1-c1cc(C(F)(F)F)cc(C(F)(F)F)c1 | > 100 µM | > 100 µM | 22.9 µM | > 100 µM |
| Cc1nn(C(=O)c2cccnc2)c(N)c1-c1ccc(Cl)c(Cl)c1 | > 100 µM | > 100 µM | > 100 µM | > 100 µM |
